As usually defined, the IC50 is the concentration that inhibits the measured activity by half. One may read the Kd as a measure of binding affinity in units of concentration. Read a high Kd as a looser complex.

Assay [1] concerns the target T1, IgG receptor FcRn large subunit p51 (Homo sapiens, UniProt P55899). As to the kind of experiment: Inhibition of human IgG binding to soluble human FcRn by ELISA. Summed up:
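Biotinylated soluble human FcRn immobilized on neutravidin plates, incubated with hIgG (3 nM, constant) and peptide at varying concentrations for 2 h at 37 °C. After washing, bound hIgG detected with peroxidase-conjugated hIgG-specific Fab fragments.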
Background: An ELISA detects its analyte on a solid surface through an enzyme-linked reagent.

Assay [2] addresses T1, IgG receptor FcRn large subunit p51. As to the kind of experiment: Binding affinity to human FcRn at pH 7.4 by surface plasmon resonance assay. Summed up: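 Soluble human FcRn coupled to the dextran surface of a CM5 chip; peptide dilutions flowed over the chip. Equilibrium response at each dilution plotted against concentration, and Kd fitted with a steady-state affinity model.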
In general terms: In SPR one partner is held on a chip, and binding of the other changes the refractive index at the surface.

The target is the same in assay [3]. As to the kind of experiment: Binding affinity to human FcRn at pH 6 by surface plasmon resonance assay. In outline:
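Soluble human FcRn coupled to the dextran surface of a CM5 chip; peptide dilutions flowed over the chip. The equilibrium response at each dilution was plotted against concentration and fitted to a steady-state affinity model to give Kd.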

Bridge positions count the residues as written; N and C are the ends. Peptide text beside a SMILES is read from it.

T1 sequence (P55899 whole entry, the tested form may be a part): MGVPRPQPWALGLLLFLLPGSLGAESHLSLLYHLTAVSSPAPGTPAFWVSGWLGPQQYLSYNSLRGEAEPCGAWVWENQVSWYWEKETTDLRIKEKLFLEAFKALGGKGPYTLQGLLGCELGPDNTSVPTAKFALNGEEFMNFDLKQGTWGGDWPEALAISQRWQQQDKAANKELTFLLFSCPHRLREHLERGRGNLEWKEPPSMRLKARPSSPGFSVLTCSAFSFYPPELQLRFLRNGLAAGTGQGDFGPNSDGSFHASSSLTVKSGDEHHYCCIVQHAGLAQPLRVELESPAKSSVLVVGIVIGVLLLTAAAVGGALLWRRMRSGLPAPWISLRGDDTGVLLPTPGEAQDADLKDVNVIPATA

`CC[C@H](C)[C@@H]1NC(=O)CNC(=O)CNC(=O)[C@H](Cc2ccccc2)NC(=O)[C@H](Cc2cnc[nH]2)NC(=O)CNC(=O)[C@H]([C@@H](C)O)NC(=O)[C@H](C(C)C)NC(=O)[C@@H](NC(=O)CNC(=O)CNC(=O)CN)CSSC[C@@H](C(=O)N[C@@H](CC(N)=O)C(=O)N[C@@H](Cc2ccc(O)cc2)C(=O)N[C@@H](CCC(N)=O)C(=O)O)NC(=O)[C@H](Cc2ccc(O)cc2)NC1=O` (H-GGGCVTGHFGGIYCNYQ-OH; disulfide 4-14) displayed an IC50 in assay [1] of 33 µM. In addition, the Kd in assay [2] was 35 µM; in assay [3], 5.2 µM.
The matching figures for `CC[C@H](C)[C@@H]1NC(=O)CNC(=O)[C@H](CC(=O)O)NC(=O)[C@H]([C@@H](C)CC)NC(=O)[C@H](Cc2cnc[nH]2)NC(=O)CNC(=O)[C@H](CCC(=O)O)NC(=O)[C@H]([C@@H](C)CC)NC(=O)[C@@H](NC(=O)[C@H](Cc2ccc(O)cc2)NC(=O)[C@H](CO)NC(=O)[C@@H]2CCCN2)CSSC[C@@H](C(=O)N[C@@H](Cc2ccccc2)C(=O)N[C@@H](CC(N)=O)C(=O)N[C@@H](C)C(=O)O)NC(=O)[C@H](Cc2ccc(O)cc2)NC1=O` (H-PSYCIEGHIDGIYCFNA-OH; disulfide 4-14): 49 µM, 76 µM and 8.8 µM.
Taken in the same sequence, the figures for `CC[C@H](C)[C@H](NC(=O)[C@@H](NC(=O)[C@@H](N)CCCCN)[C@@H](C)CC)C(=O)N[C@H]1CSSC[C@@H](C(=O)N[C@@H](CCC(N)=O)C(=O)NCC(=O)N[C@@H](CCCCN)C(=O)O)NC(=O)[C@H](Cc2ccc(O)cc2)NC(=O)[C@H](CCSC)NC(=O)CNC(=O)CNC(=O)[C@H](Cc2ccccc2)NC(=O)[C@H](Cc2cnc[nH]2)NC(=O)CNC(=O)[C@@H]2CCCN2C(=O)[C@H](CO)NC1=O` (H-KIICSPGHFGGMYCQGK-OH; disulfide 4-14) were 64 µM, 78 µM and 22 µM.
With `CC(C)C[C@@H](C(=O)N[C@@H](Cc1ccc(O)cc1)C(=O)N1CCC[C@H]1C(=O)N[C@@H](CS)C(=O)O)N(C)C(=O)CN(C)C(=O)CNC(=O)[C@H](Cc1ccccc1)NC(=O)[C@H](Cc1cccnc1)NC(=O)CNC(=O)[C@@H](NC(=O)[C@@H](NC(=O)[C@H](Cc1ccccc1)NC(=O)[C@@H](N)CCCNC(=N)N)C(C)(C)S)[C@@H](C)O`, the results for the Kd in assay [2] and in assay [3] were 0.26 µM and 0.064 µM, respectively.
For the compound `CC(C)C[C@@H]1NC(=O)CNC(=O)CNC(=O)[C@H](Cc2ccccc2)NC(=O)[C@H](Cc2cnc[nH]2)NC(=O)CNC(=O)[C@H]([C@@H](C)O)NC(=O)[C@@H](NC(=O)[C@H](Cc2ccccc2)NC(=O)[C@H](CCCN=C(N)N)NC(=O)[C@@H](N)CCC(N)=O)CSSC[C@@H](C(=O)N[C@@H](CC(N)=O)C(=O)NCC(=O)N2CCC[C@H]2C(=O)O)NC(=O)[C@@H]2CCCN2C(=O)[C@H](Cc2ccc(O)cc2)NC1=O`, the IC50 in assay [1] was determined as 36 µM. Further, the Kd was 45 µM in assay [2] and 5.7 µM in assay [3].
`CC(C)C[C@@H](C(=O)N[C@@H](Cc1ccc(O)cc1)C(=O)N1CCC[C@H]1C(=O)N[C@@H](CS)C(=O)O)N(C)C(=O)CN(C)C(=O)CNC(=O)[C@H](Cc1ccccc1)NC(=O)[C@H](CCCN)NC(=O)CNC(=O)[C@@H](NC(=O)[C@@H](NC(=O)[C@H](Cc1ccccc1)NC(=O)[C@@H](N)CCCNC(=N)N)C(C)(C)S)[C@@H](C)O` registered a concentration for half-maximal inhibition (IC50) in assay [1] of 12 µM. In addition, the values for the Kd in assay [2] and in assay [3] were 1.2 µM and 1.3 µM, respectively.
Taken in the same sequence, the figures for `CC(C)C[C@@H](C(=O)N[C@@H](Cc1ccc(O)cc1)C(=O)N1CCC[C@H]1C(=O)N[C@@H](CS)C(=O)O)N(C)C(=O)CN(C)C(=O)CNC(=O)[C@H](Cc1ccccc1)NC(=O)[C@H](Cc1ccncc1)NC(=O)CNC(=O)[C@@H](NC(=O)[C@@H](NC(=O)[C@H](Cc1ccccc1)NC(=O)[C@@H](N)CCCNC(=N)N)C(C)(C)S)[C@@H](C)O` were 1.3 µM, 0.28 µM and 0.067 µM.
`CC(C)C[C@@H](C(=O)N[C@@H](Cc1ccc(O)cc1)C(=O)N1CCC[C@H]1C(=O)N[C@@H](CS)C(=O)O)N(C)C(=O)CN(C)C(=O)CNC(=O)[C@H](Cc1ccccc1)NC(=O)[C@H](CCCCN)NC(=O)CNC(=O)[C@@H](NC(=O)[C@@H](NC(=O)[C@H](Cc1ccccc1)NC(=O)[C@@H](N)CCCN=C(N)N)C(C)(C)S)[C@@H](C)O` had an IC50 in assay [1] of 40 µM. Also, the Kd in assay [2] is 1.1 µM; in assay [3], 1.3 µM.
Taken in the same sequence, the figures for `CC(C)C[C@@H](C(=O)N[C@@H](Cc1ccc(O)cc1)C(=O)N1CCC[C@H]1C(=O)N[C@@H](CS)C(=O)O)N(C)C(=O)CN(C)C(=O)CNC(=O)[C@H](Cc1ccccc1)NC(=O)[C@H](CCCNC(=N)N)NC(=O)CNC(=O)[C@@H](NC(=O)[C@@H](NC(=O)[C@H](Cc1ccccc1)NC(=O)[C@@H](N)CCCNC(=N)N)C(C)(C)S)[C@@H](C)O` were 5.5 µM, 0.5 µM and 0.5 µM.
For `CC(C)C[C@@H](C(=O)N[C@@H](Cc1ccc(O)cc1)C(=O)N1CCC[C@H]1C(=O)N[C@@H](CS)C(=O)O)N(C)C(=O)CN(C)C(=O)CNC(=O)[C@H](Cc1ccccc1)NC(=O)[C@H](Cc1ccc(N=C(N)N)cc1)NC(=O)CNC(=O)[C@@H](NC(=O)[C@@H](NC(=O)[C@H](Cc1ccccc1)NC(=O)[C@@H](N)CCCN=C(N)N)C(C)(C)S)[C@@H](C)O`, the values for the Kd in assay [2] and in assay [3] were 0.073 µM and 0.074 µM, respectively.
For `CC(C)C[C@@H](C(=O)N[C@@H](Cc1ccc(O)cc1)C(=O)N1CCC[C@H]1C(=O)N[C@@H](CS)C(=O)O)N(C)C(=O)CN(C)C(=O)CNC(=O)[C@H](Cc1ccccc1)NC(=O)[C@H](CC1CCNCC1)NC(=O)CNC(=O)[C@@H](NC(=O)[C@@H](NC(=O)[C@H](Cc1ccccc1)NC(=O)[C@@H](N)CCCNC(=N)N)C(C)(C)S)[C@@H](C)O`, in assay [1], the half-maximal inhibitory concentration (IC50) turned out to be 85 µM. Also, the Kd in assay [2] turned out to be 6.4 µM; in assay [3], 5.2 µM.
Regarding `CC(C)C[C@@H](C(=O)N[C@@H](Cc1ccc(O)cc1)C(=O)N1CCC[C@H]1C(=O)N[C@@H](CS)C(=O)O)N(C)C(=O)CN(C)C(=O)CNC(=O)[C@H](Cc1ccccc1)NC(=O)[C@H](Cc1ccc(N)cc1)NC(=O)CNC(=O)[C@@H](NC(=O)[C@@H](NC(=O)[C@H](Cc1ccccc1)NC(=O)[C@@H](N)CCCNC(=N)N)C(C)(C)S)[C@@H](C)O`, the IC50 in assay [1] turned out to be 4.6 µM. Also, in assay [2], binding was characterised by a dissociation constant (Kd) of 1.1 µM.
As for `CC(C)C[C@@H](C(=O)N[C@@H](Cc1ccc(O)cc1)C(=O)N1CCC[C@H]1C(=O)N[C@@H](CS)C(=O)O)N(C)C(=O)CN(C)C(=O)CNC(=O)[C@H](Cc1ccccc1)NC(=O)[C@H](Cc1ccsc1)NC(=O)CNC(=O)[C@@H](NC(=O)[C@@H](NC(=O)[C@H](Cc1ccccc1)NC(=O)[C@@H](N)CCCN=C(N)N)C(C)(C)S)[C@@H](C)O`, in assay [1], the IC50 came out at 45 µM. Also, the Kd amounted to 3 µM in assay [2] and 2 µM in assay [3].
`CC(C)C[C@H](NC(=O)CNC(=O)CNC(=O)[C@H](Cc1ccccc1)NC(=O)[C@H](Cc1cnc[nH]1)NC(=O)CNC(=O)[C@@H](NC(=O)[C@H](CCC(=O)O)NC(=O)[C@H](Cc1ccccc1)NC(=O)[C@H](CCCNC(=N)N)NC(=O)[C@@H](N)CCC(N)=O)[C@@H](C)O)C(=O)N[C@@H](Cc1ccc(O)cc1)C(=O)N1CCC[C@H]1C(=O)N[C@@H](CN)C(=O)N[C@@H](CC(N)=O)C(=O)NCC(=O)N1CCC[C@H]1C(=O)O` had an IC50 in assay [1] of 71 µM. The Kd in assay [3] was found to be 9.6 µM.
`CC(C)C[C@H](NC(=O)CNC(=O)[C@@H](Cc1ccccc1)NC(=O)[C@H](Cc1ccccc1)NC(=O)[C@H](Cc1cnc[nH]1)NC(=O)CNC(=O)[C@@H](NC(=O)[C@@H](NC(=O)[C@H](Cc1ccccc1)NC(=O)[C@H](CCCNC(=N)N)NC(=O)[C@@H](N)CCC(N)=O)C(C)(C)S)[C@@H](C)O)C(=O)N[C@@H](Cc1ccc(O)cc1)C(=O)N1CCC[C@H]1C(=O)N[C@@H](CS)C(=O)N[C@@H](CC(N)=O)C(=O)NCC(=O)N1CCC[C@H]1C(=O)O` registered an IC50 in assay [1] of 2.8 µM. For the same compound, binding in assay [3] was characterised by a dissociation constant (Kd) of 0.51 µM.
Taken in the same sequence, the figures for `CC(C)C[C@@H](C(=O)N[C@@H](Cc1ccc(O)cc1)C(=O)N1CCC[C@H]1C(=O)N[C@@H](CS)C(=O)N[C@@H](CC(N)=O)C(=O)NCC(=O)N1CCC[C@H]1C(=O)O)N(C)C(=O)CNC(=O)CNC(=O)[C@H](Cc1ccccc1)NC(=O)[C@H](Cc1cnc[nH]1)NC(=O)CNC(=O)[C@@H](NC(=O)[C@@H](NC(=O)[C@H](Cc1ccccc1)NC(=O)[C@H](CCCN=C(N)N)NC(=O)[C@@H](N)CCC(N)=O)C(C)(C)S)[C@@H](C)O` were 1.6 µM and 0.086 µM.
Taken in the same sequence, the figures for `CC(C)C[C@@H](C(=O)N[C@@H](Cc1ccc(O)cc1)C(=O)N1CCC[C@H]1C(=O)N[C@@H](CS)C(=O)O)N(C)C(=O)CN(C)C(=O)CNC(=O)[C@H](Cc1ccccc1)NC(=O)[C@H](C)NC(=O)CNC(=O)[C@@H](NC(=O)[C@@H](NC(=O)[C@H](Cc1ccccc1)NC(=O)[C@@H](N)CCCNC(=N)N)C(C)(C)S)[C@@H](C)O` were over 100 µM and 9.9 µM.
Taken in the same sequence, the figures for H-QRFSTGHFGGLYPSNGP-OH were over 125 µM and 230 µM.
With `CC(C)C[C@H](NC(=O)CNC(=O)CNC(=O)[C@H](Cc1ccccc1)NC(=O)[C@H](Cc1cnc[nH]1)NC(=O)CNC(=O)[C@@H](NC(=O)[C@@H](N)CS)[C@@H](C)O)C(=O)N[C@@H](Cc1ccc(O)cc1)C(=O)N1CCC[C@H]1C(=O)N[C@@H](CS)C(=O)N[C@@H](CC(N)=O)C(=O)NCC(=O)N1CCC[C@H]1C(=O)O` (H-CTGHFGGLYPCNGP-OH), the concentration for half-maximal inhibition (IC50) in assay [1] worked out at 239 µM. The dissociation constant Kd in assay [3] came to 34 µM.

The record behind these values is ChEMBL document CHEMBL1150419, “Structure-activity relationships of a peptide inhibitor of the human FcRn:human IgG interaction” (Bioorg Med Chem, 2008).
